Tests used:
[1] = S9 metabolism, mouse hepatic S9 fractions; assay type: in vitro ADME; settings: mouse S9 1 mg/ml, 10 μM, within an hour of incubation, 37°C
[2] = Urinary and fecal excretion, higher dose in CD-1 mice; assay type: in vivo; settings: 40 mg/kg i.v.
[3] = system: MDA-MB-435 breast cancer xenograft; settings: oral doses 70-280 mg/kg and i.v. dose 10 mg/kg; cited from earlier work
[4] = Pharmacokinetic and tissue distribution studies in CD-1 mice; assay type: in vivo, female CD-1 mice
[5] = S9 metabolism, rat hepatic S9 fractions; assay type: in vitro ADME; settings: rat S9 1 mg/ml, 10 μM, within an hour of incubation, 37°C
[6] = system: six different cell lines; settings: cited from earlier work
[7] = S9 metabolism, human hepatic S9 fractions; assay type: in vitro ADME; settings: human S9 1 mg/ml, 10 μM, within an hour of incubation, 37°C
[8] = in vitro assays and xenograft studies; cited from earlier work
[9] = Pharmacokinetic studies in nude mice; assay type: in vivo, female athymic nude mice; settings: for intact compound in plasma / time to highest plasma concentration: solution formulation
Method in brief: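 Female athymic nude mice (~25 g) received a solution formulation (PEG400/EtOH/Tween 80/D5W) at 20 mg/kg i.v., 50 mg/kg i.p. or 100 mg/kg p.o. Others received a suspension (0.05% Tween 80/saline) at 15 mg/kg i.p. or 100 mg/kg p.o. Heparinized retro-orbital blood was taken from 5 min to 24 h (i.v.) or 10 min to 48 h, with ≥3 samples per time point. Plasma was extracted with acetonitrile and measured by HPLC-UV.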

[10] = system: xenograft models of glioma (SF295), lung (H522), breast (MDA-MB-435), ovarian (OVCAR-3) cancers; settings: SF295, H522, MDA-MB-435, OVCAR-3 xenografts; cited from earlier work
[11] = Stability of ML-970 in mouse plasma; assay type: in vitro ADME; settings: for compound remaining intact: 4°C
Method in brief: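 Mouse plasma was spiked with 1 or 10 μM test compound. Samples were held at 37°C in a water bath (sampled at 5, 10, 20, 30 and 60 min and at 2, 4 and 8 h), at 4°C (0.5–24 h) or at −80°C (1, 2 and 4 weeks). Each sample was extracted and measured by HPLC-UV at 308 nm. Remaining amount was expressed as % of the starting concentration versus time.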

[12] = Urinary and fecal excretion after i.v. injection; assay type: in vivo, mice; settings: i.v. injection 20 mg/kg, first 48 h, parent compound
Method in brief: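 Female nude mice dosed i.v. (20 mg/kg, solution formulation) were housed in metabolic cages, and urine and feces were collected for up to 48 h. Containers and cages were rinsed twice with 0.9% saline. Urine and each wash were extracted directly, analysed separately and summed. Feces were homogenized in PBS (5 ml/g), extracted with acetonitrile and measured by HPLC. Results were expressed as % of dose.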

[13] = Preliminary pharmacokinetics; assay type: in vivo, female Sprague-Dawley rats; settings: rats, oral 2.5 vs 5 mg/kg; exception intestine
Method in brief: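 Female Sprague-Dawley rats received oral doses of 2.5 or 5 mg/kg in (PEG400/EtOH/Tween 80 = 6:3:1)/D5W = 1:2, either as a single dose or once daily for 5 days. Plasma was sampled at 1, 6 and 12 h. Lungs, liver, kidneys, small intestine and small-intestine contents were collected at 12 h on days 1 and 5. Tissues were homogenized in PBS, extracted with acetonitrile and analysed by HPLC.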

[14] = system: NCI60; settings: read-out: average GI50; NCI60 screening, cytotoxic activity; cited from earlier work
[15] = system: mouse plasma proteins; test: Binding to mouse plasma proteins; assay type: in vitro ADME; settings: 37°C 1 h
Method in brief: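 Test compound added to mouse plasma at 0.1, 1.0 and 10 μM and held at 37°C for 1 h; methanol replaced plasma in controls. Samples were centrifuged through 30 kDa ultrafiltration units at 2,000×g until dry. Filtrate (free, F) and unfiltered solution (total, T) were each measured in triplicate by HPLC-UV at 308 nm. Filter-bound amount (X) was included: % bound = [(T–F–X)/T] × 100.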

[16] = CD-1 mice, PEG400/EtOH/Tween 80/D5W, i.v., 2.5 mg/kg, plasma
[17] = CD-1 mice, PEG400/EtOH/Tween 80/D5W, p.o., 2.5 mg/kg, plasma
[18] = CD-1 mice, PEG400/EtOH/Tween 80/D5W, p.o., 5 mg/kg, plasma
[19] = nude mice, 0.05% Tween 80/Saline, i.p., 15 mg/kg, plasma
[20] = nude mice, 0.05% Tween 80/Saline, p.o., 100 mg/kg, plasma
[21] = nude mice, PEG400/EtOH/Tween 80/D5W, i.p., 50 mg/kg, plasma
[22] = nude mice, PEG400/EtOH/Tween 80/D5W, i.v., 20 mg/kg, plasma
[23] = nude mice, PEG400/EtOH/Tween 80/D5W, p.o., 100 mg/kg, plasma

## COc1cc2cc(C(=O)Nc3cc(N)c4ccccc4c3CCCl)[nH]c2c(OC)c1OC [ML-970]
[1]
  loss of parent compound with S9 enzymes: no significant loss of the parent compound
[2]; 48 h after treatment
  compound excreted in urine: about 1%
[2]; first 8 h
  parental compound excreted in feces: less than 0.1%
[3]
  tumor growth: inhibited tumor growth
  weight loss (index for host toxicity): no weight loss
[4]; [16]
  AUC0~∞: 1.96 µg·h/mL
  CL or CL/F: 1.27 mL/g/h
  Cmax: 4.34 µg/mL
  MRT: 2.76 h
  T1/2: 0.31 h
  Tmax: 0 min
  Vss: 3.52 mL/g
[4]; CD-1 mice, PEG400/EtOH/Tween 80/D5W, p.o., 2.5 mg/kg
  F^oral: 0.43
[4]; [17]
  AUC0~∞: 0.85 µg·h/mL
  CL or CL/F: 2.61 mL/g/h
  Cmax: 0.55 µg/mL
  MRT: 8.28 h
  T1/2: 10.73 h
  Tmax: 4.8 min
[4]; CD-1 mice, PEG400/EtOH/Tween 80/D5W, p.o., 5 mg/kg
  F^oral: 0.44
[4]; [18]
  AUC0~∞: 1.73 µg·h/mL
  CL or CL/F: 3.22 mL/g/h
  Cmax: 0.99 µg/mL
  MRT: 1.8 h
  T1/2: 2.97 h
  Tmax: 30 min
[4]; mice, i.v. 2.5 mg/kg and p.o. 2.5 mg/kg, levels stayed relatively high for at least 24 h
  tissue distribution: high levels of ML-970 in the liver, gallbladder, and small intestine
[5]
  loss of parent compound with S9 enzymes: no significant loss of the parent compound
[6]
  cell lines killed in hollow fiber assay: efficiently killing six different cell lines
  hollow fiber assay total score: 54 points
[7]
  loss of parent compound with S9 enzymes: no significant loss of the parent compound
[8]
  liver and bone marrow toxicity compared with other CC-1065 analogs: decreased liver and bone marrow toxicity
[9]; doses from 10 to 100 mg/kg, soluble and suspension formulations
  toxicity observed in pharmacokinetic studies: did not observe any toxicity
[9]; [19]
  AUC0~∞: 5.35 µg·h/mL
  CL or CL/F: 2.67 mL/g/h
  Cmax: 1.16 µg/mL
  MRT: 6.21 h
  T1/2: 6.14 h
  Tmax: 60 min
[9]; [20]
  AUC0~∞: 11.52 µg·h/mL
  CL or CL/F: 8.07 mL/g/h
  Cmax: 1.52 µg/mL
  MRT: 8.1 h
  T1/2: 6.73 h
  Tmax: 60 min
[9]; nude mice, 8 h after i.v. 20 mg/kg
  intact compound in plasma: still detectable
[9]; nude mice, 24 h after i.p. 50 mg/kg
  intact compound in plasma: could still be detected
[9]; nude mice, 24 h after p.o. 100 mg/kg
  intact compound in plasma: could still be detected
[9]; [21]
  AUC0~∞: 42.11 µg·h/mL
  CL or CL/F: 1.19 mL/g/h
  Cmax: 20.39 µg/mL
  MRT: 2.5 h
  T1/2: 4.58 h
  Tmax: 10.2 min
[9]; [22]
  AUC0~∞: 14.89 µg·h/mL
  CL or CL/F: 1.35 mL/g/h
  Cmax: 22.35 µg/mL
  MRT: 0.87 h
  T1/2: 0.78 h
  Tmax: 0 min
  Vss: 1.18 mL/g
[9]; nude mice, PEG400/EtOH/Tween 80/D5W, p.o., 100 mg/kg
  F^oral: 0.53
[9]; [23]
  AUC0~∞: 39.63 µg·h/mL
  CL or CL/F: 2.52 mL/g/h
  Cmax: 18.93 µg/mL
  MRT: 2.82 h
  T1/2: 4.26 h
  Tmax: 30 min
[9]; nude mice, i.p. 50 mg/kg
  time to highest plasma concentration: 10 min
[9]; nude mice, oral gavage 100 mg/kg
  time to highest plasma concentration: 30 min
[10]
  antitumor effects in xenograft models: significant antitumor effects in all of the models
[11]; 24-h storage (summary)
  compound remaining intact: approximately 90%
[11]; 24 h, 1 μM
  compound remaining intact: 88.6%
[11]; 24 h, 10 μM
  compound remaining intact: 92.4%
[11]; 37°C, 8-h incubation, both 1 and 10 μM (summary)
  compound remaining: approximately 70%
[11]; 37°C, 8 h, 1 μM
  compound remaining: 70.9%
[11]; 37°C, 8 h, 10 μM
  compound remaining: 70.2%
[11]; −80°C, 4 weeks, 1 μM
  compound remaining: 87.5%
[11]; −80°C, 4 weeks, 10 μM
  compound remaining: 89.8%
[11]; −80°C, a week of storage
  degradation on storage: no significant degradation
[12]
  compound excreted in feces: 1.14%
  compound excreted in urine: less than 0.5%
[13]
  tissue concentrations between two doses: no significant difference
[14]
  GI50: 34 nM
[15]; 0.1 μM
  binding to plasma proteins: 87.57%
[15]; 1.0 μM
  binding to plasma proteins: 89.31%
[15]; 10.0 μM
  binding to plasma proteins: 90.89%
